Results taken from ChEMBL document CHEMBL1129651, “3-Phenyl-substituted imidazo[1,5-alpha]quinoxalin-4-ones and imidazo[1,5-alpha]quinoxaline ureas that have high affinity at the GABAA/benzodiazepine receptor complex” (J Med Chem, 1996).

What was measured:
[1] = biological target: GABA-A receptor; anion channel; assay: Binding affinity against benzodiazepine receptor (BzR) in rat cortical membranes determined by competition experiments with radiolabeled [3H]flunitrazepam (Fnz); type: cell membranes
[2] = biological target: GABA A receptor alpha-3/beta-2/gamma-2 (Rattus norvegicus) (UniProt P18508+P20236+P63138); assay: In vitro efficacy as change in chloride current against GABA-A alpha-3-beta-2-gamma-2 subunit expression; type: functional
[3] = biological target: GABA-A receptor; anion channel (Rattus norvegicus) (UniProt O09028+P15431+P18506+P18508+P19969+P20236+P23574+P23576+P28471+P28473+P30191+P62813+P63079+P63138+Q91ZM7+Q9ES14)
Rattus norvegicus = assay: Ability to antagonize metrazole-induced seizures (clonic and tonic) in rats after intraperitoneal injection; settings: ip
Mus musculus [4] = species on record: Mus musculus; assay: Compound was tested for acute electroshock physical dependence activity (drug MA50/V122 MA50); Active; type: functional
In short: (§1)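 Male CF-1 mice, 10/group, dosed sc twice daily for 3 days (0800, then 2 times that dose at 1600). Flumazenil 2.5 mg/kg iv in 5% aqueous N,N-dimethylacetamide given 24 h after the last dose. 5 min later electroshock seizure threshold estimated by up-down method (0.05 log steps; transpinnal 0.6 ms pulses, 100 Hz, 0.2 s). Comparison is against a saline-treated, flumazenil-injected control group.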

Mus musculus [5] = species on record: Mus musculus; assay: Antagonism of benzodiazepine traction in mice; type: functional
In short: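 Male CF-1 mice given triazolam 1 mg/kg ip together with test compound ip, starting at 100 mg/kg, in 0.25% aqueous methyl cellulose. Dose-response run on 0.5 log scale. Loss of traction scored 15 min later. Absence of the expected loss marks antagonism. ED50 taken from lower doses.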

Mus musculus [6] = species on record: Mus musculus; assay: Compound was tested for Acute electroshock physical dependence activity (drug MA50/V122 MA50); No significant activity; type: functional; in short: as §1
Mus musculus [7] = species on record: Mus musculus; assay: Compound was tested for ethanol potentiation expressed as the loss of traction response (muscle relaxation); type: functional
In short: (§2)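 Male CF-1 mice given 50% aqueous ethanol orally (7.5 mL/kg) plus test compound sc in 0.25% aqueous methyl cellulose (10 mL/kg). Tested 30 min later. Traction: hindlimb placed on wire within 10 s when suspended by forepaws. Righting: rolls onto feet within 10 s when released on its back. Six mice per dose; ED50s determined.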

Mus musculus [8] = species on record: Mus musculus; assay: Compound was tested for ethanol potentiation expressed as loss of righting reflex (anesthesia); type: functional; in short: as §2

## Cc1cccc2c1n(C(C)C)c(=O)c1c(-c3ccc(F)cc3)ncn12
[1]
  Ki: 0.126 µM
[2]
  Cl - current change: 1.7
[3]
  TBPS shift: 1.83
Rattus norvegicus
  ED50: 2.6 mg/kg

## COc1ccc(-c2ncn3c2CN(C(=O)N2CC(C)N(C)C(C)C2)c2ccccc2-3)cc1 (configuration not stated)
[1]
  Ki: 0.00416 µM
Mus musculus [4]
  Activity: 0.6
Mus musculus [5]
  ED50: > 30 mg/kg
[3]
  TBPS shift: 0.27
Rattus norvegicus
  ED50: 0.8 mg/kg

## CC(C)n1c(=O)c2c(-c3ccc(F)cc3)ncn2c2ccccc21
[1]
  Ki: 0.115 µM
Mus musculus [6]
  Activity: 1
[2]
  Cl - current change: 0.45
Mus musculus [7]
  ED50: 14 mg/kg
Mus musculus [5]
  ED50: > 30 mg/kg
Mus musculus [8]
  ED50: > 30 mg/kg
[3]
  TBPS shift: 0.58
Rattus norvegicus
  ED50: 30 mg/kg

## CC(C)n1c(=O)c2c(-c3cccc(C(F)(F)F)c3)ncn2c2ccccc21
[1]
  Ki: 0.188 µM
[2]
  Cl - current change: 0.03
[3]
  TBPS shift: 0.45
Rattus norvegicus
  ED50: > 50 mg/kg

## COc1cccc(-c2ncn3c2c(=O)n(C(C)C)c2ccccc23)c1
[1]
  Ki: 0.207 µM
[2]
  Cl - current change: 0.12
[3]
  TBPS shift: 0.24
Rattus norvegicus
  ED50: > 50 mg/kg

## COc1ccc(-c2ncn3c2c(=O)n(C(C)C)c2c(Cl)cccc23)cc1
[1]
  Ki: 0.0279 µM
Mus musculus [6]
  Activity: 0.91
[2]
  Cl - current change: 1
Mus musculus [7]
  ED50: > 30 mg/kg
Mus musculus [5]
  ED50: > 30 mg/kg
Mus musculus [8]
  ED50: > 30 mg/kg
[3]
  TBPS shift: 1.04
Rattus norvegicus
  ED50: 1.3 mg/kg

## CC(C)n1c(=O)c2c(-c3ccc(F)cc3)ncn2c2ccc(Cl)cc21
[1]
  Ki: 1.69 µM
[2]
  Cl - current change: 0.03
[3]
  TBPS shift: 0.14
Rattus norvegicus
  ED50: > 50 mg/kg

## CC(C)n1c(=O)c2c(-c3noc(C4CC4)n3)ncn2c2ccccc21 [PANADIPLON]
Mus musculus [6]
  Activity: 0.95
Mus musculus [7]
  ED50: 6.6 mg/kg
Mus musculus [5]
  ED50: 1.7 mg/kg
Mus musculus [8]
  ED50: > 30 mg/kg
Rattus norvegicus
  ED50: 1.6 mg/kg
